From ChEMBL document CHEMBL1138683 (J Med Chem, 2004)

Legend:
[1] = Anti convulsant activity administered intra peritoneally to mouse for toxicity at 4 hr with dose of 300 mg/kg; 1/2= No of animals exhibiting toxicity /No of animals tested; format: organism-based; set-up: dose 300 mg/kg; settings: in vivo, ip
[2] = test system: Rattus norvegicus; assay: Anticonvulsant activity after oral administration of 30 mg/kg dose after 30 min in rats; ++ means 50% animals protected; format: functional, organism-based; set-up: dose 30 mg/kg
In short: (§1)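 Oral dosing of rats at a single dose, compound dissolved or suspended in 0.5% methylcellulose. Protection in the MES or scMet test checked 15 min, 30 min, 1 h, 2 h and 4 h after dosing. Scored as 25/50/75/100% of animals protected (+ to ++++), – for none.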

[3] = test system: Mus musculus; assay: Anti convulsant activity administered intra peritoneally to mouse at maximal electroshock test at 4 hr after the drug administered with dose of 100 mg/kg; 0/3= No of animals protected /No of animals tested; format: functional
[4] = test system: Mus musculus; assay: Quantitative Anticonvulsant activity administered intraperitoneally to mouse for subcutaneous metrazol test; format: functional
In short: (§2)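 Mice dosed intraperitoneally with compound dissolved or suspended in 0.5% methylcellulose (0.01 mL per gram body weight). […] Protective index calculated as TD50/ED50 for each seizure test.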

[5] = test system: Mus musculus; assay: Anti convulsant activity administered intra peritoneally to mouse for subcutaneous metrazol test at 4 hr with dose of 300 mg/kg; 1/1= No of animals protected /No of animals tested; format: functional
[6] = test system: Rattus norvegicus; assay: Quantitative Anticonvulsant activity administered orally to rat for subcutaneous metrazol test; format: functional
In short: (§3)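 Oral dosing in rats with compound dissolved or suspended in 0.5% methylcellulose (0.04 mL per 10 g body weight). […] Protective index taken as TD50/ED50 for each test.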

[7] = test system: Rattus norvegicus; assay: Anticonvulsant activity after oral administration of 50 mg/kg dose after 15 min in rats; ++++means 100% of the animals protected; format: functional, organism-based; set-up: dose 50 mg/kg; in short: as §1
[8] = test system: Mus musculus; assay: Anti convulsant activity administered intra peritoneally to mouse at maximal electroshock test at 0.5 hr after the drug administered with dose of 300 mg/kg; 1/1= No of animals protected /No of animals tested; format: functional
[9] = test system: Mus musculus; assay: Anti convulsant activity administered intra peritoneally to mouse at maximal electroshock test at 4 hr after the drug administered with dose of 30 mg/kg; 0/1= No of animals protected /No of animals tested; format: functional
[10] = test system: Rattus norvegicus; assay: Quantitative Anticonvulsant activity administered orally to rat for protective index in maximal electro shock test;TD50/ED50; format: functional; in short: as §3
[11] = test system: Mus musculus; assay: Anti convulsant activity administered intra peritoneally to mouse for subcutaneous metrazol test at 0.5 hr with dose of 300 mg/kg; 1/1= No of animals protected /No of animals tested; format: functional
[12] = test system: Rattus norvegicus; assay: Quantitative Anticonvulsant activity administered orally to rat at maximal electro shock test; the interval in parenthesis stands for 95% confidence interval; format: functional; settings: po; in short: as §3
[13] = test system: Rattus norvegicus; assay: Anticonvulsant activity after oral administration of 100 mg/kg dose after 1 hr in rats; + means 25% of the animals protected; format: functional, organism-based; set-up: dose 100 mg/kg; in short: as §1
[14] = test system: Mus musculus; assay: Anti convulsant activity administered intra peritoneally to mouse for subcutaneous metrazol test at 0.5 hr with dose of 30 mg/kg; 0/1= No of animals protected /No of animals tested; format: functional
[15] = test system: Mus musculus; assay: Anti convulsant activity administered intra peritoneally to mouse at maximal electroshock test at 0.5 h after the drug administered with dose of 30 mg/kg; 0/1= No of animals protected /No of animals tested; format: functional
[16] = test system: Mus musculus; assay: Quantitative Anticonvulsant activity administered intraperitoneally to mouse for protective index in maximal electro shock test;TD50/ED50; format: functional; in short: as §2
[17] = test system: Rattus norvegicus; assay: Quantitative Anticonvulsant activity administered orally to rat for protective index in subcutaneous metrazol test; format: functional; in short: as §3
[18] = test system: Rattus norvegicus; assay: Quantitative Anticonvulsant activity administered orally to rat for toxicity; format: functional; settings: po; in short: as §3
[19] = Anti convulsant activity administered intra peritoneally to mouse for toxicity at 4 hr with dose of 30 mg/kg; 0/2= No of animals exhibiting toxicity /No of animals tested; format: organism-based; set-up: dose 30 mg/kg; settings: in vivo, ip
[20] = Anti convulsant activity administered intra peritoneally to mouse for toxicity at 0.5 hr with dose of 30 mg/kg; 0/4= No of animals exhibiting toxicity /No of animals tested; format: organism-based; set-up: dose 30 mg/kg; settings: in vivo, ip
[21] = test system: Mus musculus; assay: Anti convulsant activity administered intra peritoneally to mouse for toxicity at 4 hr with dose of 30 mg/kg; 2/3= No of animals exhibiting toxicity /No of animals tested; format: functional
[22] = test system: Rattus norvegicus; assay: Anticonvulsant activity after oral administration of 50 mg/kg dose after 30 min in rats; +++ means 75% of the animals protected; format: functional, organism-based; set-up: dose 50 mg/kg
In short: (§4)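 Rats dosed orally with compound dissolved or suspended in 0.5% methylcellulose (0.04 mL per 10 g body weight). Anticonvulsant protection (MES or scMet) and toxicity scored at 15 min, 30 min, 1 h, 2 h and 4 h after dosing. Graded in steps of 25% of animals protected or showing toxicity.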

[23] = test system: Mus musculus; assay: Anti convulsant activity administered intra peritoneally to mouse for subcutaneous metrazol test at 4 hr after the drug administered with dose of 100 mg/kg; 0/1= No of animals protected /No of animals tested; format: functional
[24] = Anti convulsant activity administered intra peritoneally to mouse for toxicity at 4 hr with dose of 100 mg/kg; 0/4= No of animals exhibiting toxicity /No of animals tested; format: organism-based; set-up: dose 100 mg/kg; settings: in vivo, ip
[25] = Anti convulsant activity administered intra peritoneally to mouse for toxicity at 0.5 hr with dose of 300 mg/kg; 4/4= No of animals exhibiting toxicity /No of animals tested; format: organism-based; set-up: dose 300 mg/kg; settings: in vivo, ip
[26] = test system: Mus musculus; assay: Quantitative Anticonvulsant activity administered intraperitoneally to mouse for protective index in subcutaneous metrazol test; format: functional; in short: as §2
[27] = test system: Rattus norvegicus; assay: Anticonvulsant activity after oral administration of 30 mg/kg dose after 1 hr in rats; ++means 50% animals protected; format: functional, organism-based; set-up: dose 30 mg/kg; in short: as §1
[28] = test system: Mus musculus; assay: Anti convulsant activity administered intra peritoneally to mouse for subcutaneous metrazol test at 4 hr after the drug administered with dose of 30 mg/kg; 0/1= No of animals protected /No of animals tested; format: functional; settings: route intraperitoneal
[29] = Anti convulsant activity administered intra peritoneally to mouse for toxicity at 0.5 hr with dose of 100 mg/kg; 0/8= No of animals exhibiting toxicity /No of animals tested; format: organism-based; set-up: dose 100 mg/kg; settings: in vivo, ip
[30] = test system: Mus musculus; assay: Anti convulsant activity administered intra peritoneally to mouse at maximal electroshock test at 4 hr after the drug administered with dose of 300 mg/kg; 0/1= No of animals protected /No of animals tested; format: functional
[31] = Quantitative Anticonvulsant activity administered intraperitoneally to mouse for toxicity; settings: in vivo, ip; in short: as §2
[32] = test system: Mus musculus; assay: Anti convulsant activity administered intra peritoneally to mouse at maximal electroshock test at 0.5 h after the drug administered with dose of 300 mg/kg; 0/1= No of animals protected /No of animals tested; format: functional
[33] = Anti convulsant activity administered intra peritoneally to mouse for toxicity at 4 hr with dose of 300 mg/kg; 0/2= No of animals exhibiting toxicity /No of animals tested; format: organism-based; set-up: dose 300 mg/kg; settings: in vivo, ip
[34] = test system: Mus musculus; assay: Anti convulsant activity administered intra peritoneally to mouse for subcutaneous metrazol test at 4 hr with dose of 300 mg/kg; 0/1= No of animals protected /No of animals tested; format: functional
[35] = Toxicity after oral administration of 100 mg/kg dose in rats; + means 25% of the animals exhibit toxicity; format: organism-based; set-up: dose 100 mg/kg, route oral; settings: rat, in vivo; in short: as §4
[36] = test system: Rattus norvegicus; assay: Anticonvulsant activity after oral administration of 100 mg/kg dose after 4 hr in rats; +means 25% of the animals protected; format: functional, organism-based; set-up: dose 100 mg/kg; in short: as §1
[37] = test system: Mus musculus; assay: Anti convulsant activity administered intra peritoneally to mouse at maximal electroshock test at 0.5 hr after the drug administered with dose of 100 mg/kg; 0/3= No of animals protected /No of animals tested; format: functional
[38] = Anti convulsant activity administered intra peritoneally to mouse for toxicity at 4 hr with dose of 100 mg/kg; 1/4= No of animals exhibiting toxicity /No of animals tested; format: organism-based; set-up: dose 100 mg/kg; settings: in vivo, ip
[39] = test system: Mus musculus; assay: Anti convulsant activity administered intra peritoneally to mouse for subcutaneous metrazol test at 0.5 hr with dose of 100 mg/kg; 0/1= No of animals protected /No of animals tested; format: functional
[40] = Anticonvulsant activity after oral administration of 100 mg/kg dose after 30 min in rats; ++ means 50% of the animals protected; format: organism-based; set-up: dose 100 mg/kg, route oral; settings: rat, in vivo, 0.5 h; in short: as §1
[41] = Anti convulsant activity administered intra peritoneally to mouse for toxicity at 0.5 hr with dose of 100 mg/kg; 7/8= No of animals exhibiting toxicity /No of animals tested; format: organism-based; set-up: dose 100 mg/kg; settings: in vivo, ip
[42] = test system: Mus musculus; assay: Anti convulsant activity administered intra peritoneally to mouse for subcutaneous metrazol test at 0.5 h with dose of 300 mg/kg; 0/1= No of animals protected /No of animals tested; format: functional
[43] = test system: Rattus norvegicus; assay: Toxicity after oral administration of 100 mg/kg dose in rats; + means 25% of the […]; format: functional, organism-based; set-up: dose 100 mg/kg; in short: as §4
[44] = test system: Mus musculus; assay: Anti convulsant activity administered intra peritoneally to mouse for toxicity at 4 hr with dose of 30 mg/kg; 0/3= No of animals exhibiting toxicity /No of animals tested; format: functional
[45] = Anti convulsant activity administered intra peritoneally to mouse for toxicity at 0.5 hr with dose of 300 mg/kg; 2/4= No of animals exhibiting toxicity /No of animals tested; format: organism-based; set-up: dose 300 mg/kg; settings: in vivo, ip
[46] = Anti convulsant activity administered intra peritoneally to mouse for toxicity at 4 hr with dose of 300 mg/kg; 1/4= No of animals exhibiting toxicity /No of animals tested; format: organism-based; set-up: dose 300 mg/kg; settings: in vivo, ip
[47] = test system: Rattus norvegicus; assay: Anticonvulsant activity after oral administration of 30 mg/kg dose after 4 hr in rats; + means 25% of the animals protected; format: functional, organism-based; set-up: dose 30 mg/kg; in short: as §1
[48] = test system: Mus musculus; assay: Anti convulsant activity administered intra peritoneally to mouse at maximal electroshock test at 4 hr after the drug administered with dose of 300 mg/kg; 1/1= No of animals protected /No of animals tested; format: functional
[49] = Anti convulsant activity administered intra peritoneally to mouse for toxicity at 4 hr with dose of 300 mg/kg; 2/2= No of animals exhibiting toxicity /No of animals tested; format: organism-based; set-up: dose 300 mg/kg; settings: in vivo, ip
[50] = test system: Mus musculus; assay: Anti convulsant activity administered intra peritoneally to mouse for toxicity at 4 hr with dose of 30 mg/kg; 1/3= No of animals exhibiting toxicity /No of animals tested; format: functional
[51] = Anti convulsant activity administered intra peritoneally to mouse for toxicity at 4 hr with dose of 100 mg/kg; 4/4= No of animals exhibiting toxicity /No of animals tested; format: organism-based; set-up: dose 100 mg/kg; settings: in vivo, ip

Row | Compound | Activity [3] | Activity [8] | Activity [9] | Activity [13] | Activity [14] | Activity [15] | Toxicity [19] | Toxicity [20] | Activity [23] | Toxicity [25] | Activity [28] | Toxicity [29] | Activity [30] | Activity [34] | Toxicity [38] | Toxicity [41] | Activity [42] | other results
1 | CONC(=O)C1C(C)(C)C1(C)C | 0 | 1 | 0 | 25% of the animals protected | 0 | 0 | 0 | 0 | 0 | 4 | 0 | 0 | 0 | – | – | – | – | Toxicity [1]: 1; Activity [2]: 25% of the animals protected; ED50 [4]: 74 mg/kg; Activity [5]: 1; ED50 [6]: 35 mg/kg; Anticonvulsant Activity [7]: 100% of the animals protected; Ratio [10]: 3.1; Activity [11]: 1; ED50 [12]: 108 mg/kg; Ratio [16]: 1.4 mg/kg; Activity [17]: 9.5; ED50 [18]: 333 mg/kg; Activity [21]: 2; Activity [22]: 25% of the animals protected; Toxicity [24]: 0; Anticonvulsant [26]: 2.2; Activity [27]: 25% of the animals protected; TD50 [31]: 116 mg/kg
2 | CCN(CCO)C(=O)C1C(C)(C)C1(C)C | 0 | – | 0 | 25% of the animals protected | 0 | 0 | 0 | 0 | 0 | 4 | 0 | – | 0 | 0 | 1 | 7 | 0 | Activity [32]: 0; Toxicity [33]: 0; Toxicity [35]: 25% of the animals exhibit toxicity; Activity [36]: 25% of the animals protected; Activity [37]: 0; Activity [39]: 0; Activity [40]: 25% of the animals protected; Toxicity [43]: 25% of the animals exhibit toxicity
3 | CC1(C)C(C(=O)NN)C1(C)C | 0 | 1 | 0 | – | 0 | 0 | 0 | 0 | 0 | – | 0 | 0 | – | 0 | 1 | – | 0 | Activity [44]: 0; Toxicity [45]: 2; Toxicity [46]: 1; Activity [47]: 25% of the animals protected
4 | CC1(C)C(C(=O)N=C(N)N)C1(C)C | 0 | 1 | 0 | – | 0 | 0 | 0 | 0 | – | 4 | 0 | – | – | – | – | 7 | – | Activity [48]: 1; Toxicity [49]: 2; Activity [50]: 1; Toxicity [51]: 4
